Data published in ChEMBL document CHEMBL1287677, “Antimalarial histone deacetylase inhibitors containing cinnamate or NSAID components” (Bioorg Med Chem Lett, 2010).
Activity calls are given as the source filed them. The rule behind the calls is not given here.

How the values were obtained:
Plasmodium falciparum = test: Antimalarial activity against drug-sensitive ring-stage Plasmodium falciparum 3D7 infected in human O+ erythrocytes assessed as inhibition of parasite growth by [3H]hypoxanthine incorporation assay; assay type: functional, organism-based
[1] = Selectivity index, ratio of IC50 for human HeLa cells to IC50 for drug-sensitive ring-stage Plasmodium falciparum 3D7; assay type: toxicity, cell-based; settings: read-out: Selectivity Index
[2] = Selectivity index, ratio of IC50 for human NFF to IC50 for drug-sensitive ring-stage Plasmodium falciparum 3D7
In short: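 Ratio computed as NFF IC50 divided by 3D7 IC50. Each IC50 is the mean of three experiments.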

[3] = molecular target: T1, Histone deacetylase (Plasmodium falciparum 3D7) (UniProt Q7K6A1); test: (§1) Inhibition of Plasmodium falciparum 3D7 HDAC1 in infected-human erythrocytes assessed as histone H4 hyperacetylation after 1.5 hrs by SDS-PAGE analysis; assay type: cell-based
T1 sequence (whole entry): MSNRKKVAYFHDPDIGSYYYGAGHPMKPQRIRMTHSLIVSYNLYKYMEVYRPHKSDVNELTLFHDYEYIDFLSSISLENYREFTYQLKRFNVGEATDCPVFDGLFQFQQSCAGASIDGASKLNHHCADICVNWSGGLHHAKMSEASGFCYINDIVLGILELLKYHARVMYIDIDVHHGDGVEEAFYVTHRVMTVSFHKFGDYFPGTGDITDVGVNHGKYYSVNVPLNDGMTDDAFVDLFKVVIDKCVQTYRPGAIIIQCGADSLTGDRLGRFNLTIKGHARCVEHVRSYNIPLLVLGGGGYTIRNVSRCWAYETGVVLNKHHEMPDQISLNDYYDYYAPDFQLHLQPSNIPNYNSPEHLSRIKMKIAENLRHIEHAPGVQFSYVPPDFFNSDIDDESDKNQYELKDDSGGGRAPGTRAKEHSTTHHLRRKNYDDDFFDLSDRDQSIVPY

Histone deacetylase = molecular target: T2, Histone deacetylase (Plasmodium falciparum 3D7, UniProt Q7K6A1); test: as §1; assay type: cell-based
T2 sequence (Q7K6A1 whole entry): T1 sequence (whole entry)

NFF = test: Cytotoxicity against human NFF after 96 hrs by sulforhodamine B assay; assay type: cell-based
[4] = molecular target: T1, Histone deacetylase (Plasmodium falciparum 3D7); test: Inhibition of trophozoite stage of Plasmodium falciparum 3D7 HDAC1 in infected-human erythrocytes assessed as histone H4 hyperacetylation at 20 to 100 nM after 3.5 hrs by Western blot analysis; assay type: cell-based
In short: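 P. falciparum 3D7-infected erythrocytes exposed to 20 and 100 nM compound for 3.5 h. Vehicle controls (0.1% DMSO) sampled at start and at 3.5 h. Total protein extracted and run on 15% SDS–PAGE. Histone H4 hyperacetylation read by Western blot with polyclonal anti-tetra-acetyl histone H4 antiserum. Loading checked by Coomassie staining of a matched gel.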

SMILES | IC50 (Plasmodium falciparum) [nM] | IC90 (Plasmodium falciparum) [nM] | further results
CC(C)c1ccc(NC(=O)[C@H](CCCCCC(=O)NO)NC(=O)c2ccc(N(C)C)cc2)cc1 | 22 |  | 
O=C(CCCCC[C@H](NC(=O)Cc1ccccc1Nc1c(Cl)cccc1Cl)C(=O)Nc1cccc2cccnc12)NO | 65 | 119 | 
COc1ccc(/C=C/C(=O)N[C@@H](CCCCCC(=O)NO)C(=O)Nc2cccc3cccnc23)cc1OC | 34 | 61 | 
CN(C)c1ccc(C(=O)N[C@@H](CCCCCC(=O)NO)C(=O)Nc2cccc3cccnc23)cc1 |  |  | selectivity ratio [1]: 17; Selectivity Index [2]: 30
O=C(/C=C/c1ccccc1)N[C@@H](CCCCCC(=O)NO)C(=O)Nc1cccc2cccnc12 |  |  | inhibition [3]: Dose-dependent effect; IC50 (Histone deacetylase): 87 nM
O=C(CCCCC[C@H](NC(=O)c1cc2ccccc2[nH]1)C(=O)Nc1cccc2cccnc12)NO |  |  | inhibition [3]: Dose-dependent effect; IC50 (Histone deacetylase): 78 nM
CC1=C(CC(=O)N[C@@H](CCCCCC(=O)NO)C(=O)Nc2cccc3cccnc23)c2cc(F)ccc2C1=Cc1ccc(S(C)=O)cc1 (stereo partly specified) | 35 | 35 | 
COc1cc(/C=C/C(=O)N[C@@H](CCCCCC(=O)NO)C(=O)Nc2cccc3cccnc23)cc(OC)c1OC | 52 |  | 
COc1ccc2[nH]c(C)c(CC(=O)N[C@@H](CCCCCC(=O)NO)C(=O)Nc3cccc4cccnc34)c2c1 | 13 | 22 | IC50 (NFF): 260 nM; selectivity ratio [1]: 17; inhibition [4]: Active; Selectivity Index [2]: 20
O=C(/C=C/c1ccc(OC/C=C/c2ccccc2)cc1)N[C@@H](CCCCCC(=O)NO)C(=O)Nc1cccc2cccnc12 | 453 | 827 | 
CC(C(=O)N[C@@H](CCCCCC(=O)NO)C(=O)Nc1cccc2cccnc12)c1ccc(N2Cc3ccccc3C2=O)cc1 (stereo partly specified) | 32 | 65 | 
CCCCOc1ccc(/C=C/C(=O)N[C@@H](CCCCCC(=O)NO)C(=O)Nc2cccc3cccnc23)cc1 | 184 | 373 | 
CN(C)c1ccc(C(=O)N[C@@H](CCCCCC(=O)NO)C(=O)Nc2ccccc2Cc2ccccc2)cc1 | 5 |  | inhibition [4]: Active
O=C(/C=C/c1ccc(OCc2ccc(Br)cc2)cc1)N[C@@H](CCCCCC(=O)NO)C(=O)Nc1cccc2cccnc12 | 357 | 687 | 
O=C(/C=C/c1cccc(OC/C=C/c2ccccc2)c1)N[C@@H](CCCCCC(=O)NO)C(=O)Nc1cccc2cccnc12 | 400 | 805 | 
COc1ccc(CCNC(=O)[C@H](CCCCCC(=O)NO)NC(=O)c2ccc(N(C)C)cc2)cc1OC | 101 |  | 
CC(C)CCOc1ccc(/C=C/C(=O)N[C@@H](CCCCCC(=O)NO)C(=O)Nc2cccc3cccnc23)cc1 | 217 | 536 | 
COc1ccc2cc([C@H](C)C(=O)N[C@@H](CCCCCC(=O)NO)C(=O)Nc3cccc4cccnc34)ccc2c1 | 14 | 24 | IC50 (NFF): 169 nM; selectivity ratio [1]: 17; inhibition [4]: Active; Selectivity Index [2]: 12
O=C(/C=C/c1ccco1)N[C@@H](CCCCCC(=O)NO)C(=O)Nc1cccc2cccnc12 | 15 | 27 | 
Cc1ccc(C(=O)c2ccc(CC(=O)N[C@@H](CCCCCC(=O)NO)C(=O)Nc3cccc4cccnc34)n2C)cc1 | 47 | 102 | 
C[C@@H]1CC[C@H]2[C@@H](C)C(=O)O[C@@H]3O[C@@]4(C)CC[C@@H]1[C@]32OO4 |  |  | inhibition [4]: inactive
CC(C(=O)N[C@@H](CCCCCC(=O)NO)C(=O)Nc1cccc2cccnc12)c1ccc(-c2ccccc2)c(F)c1 (stereo partly specified) | 42 | 76 | 
CC(C)CCOc1cccc(/C=C/C(=O)N[C@@H](CCCCCC(=O)NO)C(=O)Nc2cccc3cccnc23)c1 | > 1000 | > 1000 | 
O=C(/C=C/c1cccc(Br)c1)N[C@@H](CCCCCC(=O)NO)C(=O)Nc1cccc2cccnc12 | 50 |  | 
CN(C)c1ccc(C(=O)N[C@@H](CCCCCC(=O)NO)C(=O)Nc2cccc3ccccc23)cc1 | 21 |  | 
COc1cc(/C=C/C(=O)N[C@@H](CCCCCC(=O)NO)C(=O)Nc2cccc3cccnc23)cc(OC)c1O | 14 | 26 | 
Cc1ccc(COc2ccc(/C=C/C(=O)N[C@@H](CCCCCC(=O)NO)C(=O)Nc3cccc4cccnc34)cc2)cc1 | 153 | 375 | 
O=C(CCCCC[C@H](NC(=O)c1ccccc1O)C(=O)Nc1cccc2cccnc12)NO | 115 | 214 | 
O=C(/C=C/c1ccc(Oc2ccccc2)cc1)N[C@@H](CCCCCC(=O)NO)C(=O)Nc1cccc2cccnc12 | 156 |  | 
Cc1cccc(Nc2ccccc2C(=O)N[C@@H](CCCCCC(=O)NO)C(=O)Nc2cccc3cccnc23)c1C | 51 | 89 | 
